Activity calls are given as the source filed them. The rule behind the calls is not given here.
How the values were obtained:
Cricetinae = experiment: Induction of uterus contraction in hamster at 20 ug; type: functional, tissue-based
Procedure, shortened: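 Isolated hamster uterine strip in vitro, Holton method; compound added at 20 µg and scored for oxytocin-like contractile activity.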

Gerbillinae [1] = experiment: Inhibition of PGE2-induced colon smooth muscle contraction in gerbil at […] pretreated for 30 seconds followed by PGE2-challenge measured after 90 seconds; type: functional
Procedure, shortened: (§1)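 Isolated colon smooth muscle from male gerbils in a chamber (Holton method). Compound is introduced at the stated level per 15 mL; 30 s later 40 ng PGE2 is added. Antagonism is read as % inhibition of the PGE2 response.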

Hamster [2] = experiment: Interruption of pregnancy in hamster at 1 mg, sc administered on day 3 of pregnancy; type: functional, organism-based; details: Cricetinae
Procedure, shortened: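 Pregnant hamsters, ten per compound. A single 1 mg per animal dose is given subcutaneously in ethanol on day 3 of pregnancy, and interruption of pregnancy is scored (modified Giannina method).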

[3] = (§2) Inhibition of PGE2-induced colon smooth muscle contraction in gerbil at 40 ug/15 ml pretreated for 30 seconds followed by PGE2-challenge measured after 90 seconds relative to control; type: functional, Gerbillinae; procedure, shortened: as §1
[4] = (§3) Inhibition of PGE2-induced colon smooth muscle contraction in gerbil at 80 ug/15 ml pretreated for 30 seconds followed by PGE2-challenge measured after 90 seconds relative to control; type: functional, Gerbillinae; procedure, shortened: as §1
[5] = (§4) Inhibition of PGE2-induced colon smooth muscle contraction in gerbil at 20 ug/15 ml pretreated for 30 seconds followed by PGE2-challenge measured after 90 seconds relative to control; type: functional, Gerbillinae; procedure, shortened: as §1
[6] = (§5) Inhibition of PGE2-induced colon smooth muscle contraction in gerbil at 125 ug/15 ml pretreated for 30 seconds followed by PGE2-challenge measured after 90 seconds relative to control; type: functional, Gerbillinae; procedure, shortened: as §1
Hamster [7] = experiment: Interruption of pregnancy in hamster at 12.5 ug, sc administered on day 3 of pregnancy relative to control; type: functional, Cricetinae
Gerbillinae [8] = experiment: as §2; type: functional; procedure, shortened: as §1
Gerbillinae [9] = experiment: as §3; type: functional; procedure, shortened: as §1
Gerbillinae [10] = experiment: as §4; type: functional; procedure, shortened: as §1
Gerbillinae [11] = experiment: as §5; type: functional; procedure, shortened: as §1

SMILES	Activity (Cricetinae)	Activity (Hamster [2])	further results
CCCCC[C@@](C)(O)/C=C/[C@H]1COC(=O)[C@@H]1CCCCCCC(=O)OC (racemic)	inactive	inactive	inhibition (Gerbillinae [1]): inactive
CCCCC[C@H](O)/C=C/[C@@H](CO)[C@H](CO)CCCCCCC(=O)OC	inactive	inactive	inhibition (INH) [3]: 14%; inhibition (INH) [4]: 26%; inhibition (INH) [5]: 0%; inhibition (INH) [6]: 41%
CCCCC[C@H](O)/C=C/[C@@H]1[C@@H](C/C=C\CCCC(=O)O)[C@@H](O)C[C@H]1O [DINOPROST]	–	–	Activity (Hamster [7]): 100%
CCCCC[C@@H](O)/C=C/[C@@H](CO)[C@H](CO)CCCCCCC(=O)OC	inactive	inactive	inhibition (Gerbillinae [8]): inactive; inhibition (Gerbillinae [9]): inactive; inhibition (Gerbillinae [10]): inactive; inhibition (Gerbillinae [11]): inactive
CCCCC[C@H](O)/C=C/[C@H]1COC(=O)[C@@H]1CCCCCCC(=O)OC (racemic)	inactive	inactive	–
CCCCC[C@](C)(O)/C=C/[C@H]1COC(=O)[C@@H]1CCCCCCC(=O)OC (racemic)	inactive	inactive	inhibition (Gerbillinae [1]): inactive
CCCCC[C@@H](O)/C=C/[C@H]1COC(=O)[C@@H]1CCCCCCC(=O)OC (single isomer, unassigned)	inactive	inactive	–

— ChEMBL document CHEMBL3244085, “Synthesis and biological evaluation of 10-oxa-11-deoxyprostaglandin E1 and 10-nor-9,11-secoprostaglandin F1 and their derivatives” (1978)
